Laboratory results from ChEMBL document CHEMBL1126922, “Synthesis of 2,4-disubstituted thiazoles and selenazoles as potential antitumor and antifilarial agents: 1. Methyl 4-(isothiocyanatomethyl)thiazole-2-carbamates, -selenazole-2- carbamates, and related derivatives” (J Med Chem, 1993).

Columns and labels:
L1210 [1] = assay: Growth rate measured as ratio of population doubling time of control cells to that of treated L1210 cells at 100 uM; type: functional, Mus musculus
In short: (§1)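 L1210 cells were grown in static suspension at 38 °C in Fischer's medium with 10% heat-inactivated horse serum, with test compound present continuously for 3 days. Growth rate is the treated/control slope of semilog cell number versus time, calculated as control doubling time ÷ treated doubling time. If growth slowed during the run, the final rate at day 3 was used.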

L1210 [2] = assay: In vitro inhibitory concentration of compound against leukemia L1210 cells; type: functional, cell-based; details: Mus musculus
In short: (§2)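 L1210 murine leukemia cells kept in static suspension culture at 38 °C in Fischer's medium with 10% heat-inactivated horse serum. Growth measured over 3 days with the compound present continuously at various concentrations. Growth rate = control doubling time / treated doubling time, using the final rate if growth slowed. IC50 = concentration that cuts growth rate to 50% of control.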

L1210 [3] = assay: Effect on RNA synthesis in L1210 measured by inhibition of incorporation of [3H]uridine into acid insoluble material after 0 hours expressed as percent of control; type: functional, Mus musculus; design: scale not given: the % may be the effect or the level left
In short: (§3)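 L1210 cells given 100 μM compound together with [methyl-3H]dThd (20 Ci/mmol, 1 μCi/mL) or [5-3H]Urd (28.5 Ci/mmol, 1 μCi/mL). Label pulse lasted 1 h, started either at compound addition (0 h) or 6 h later. 3H in the acid-insoluble fraction was counted by liquid scintillation. Values are % of control, mean of two determinations in separate experiments, with range.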

L1210 [4] = assay: Effect on DNA synthesis in L1210 measured by inhibition of incorporation of [3H]dThd into acid insoluble material after 0 hours expressed as percent of control; type: functional, Mus musculus; design: scale not given: the % may be the effect or the level left; in short: as §3
L1210 [5] = assay: Effect on protein synthesis in L1210 measured by inhibition of incorporation of [3H]leucine into acid insoluble material after 0 hours expressed as percent of control; type: functional, Mus musculus; design: scale not given: the % may be the effect or the level left
In short: (§4)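 100 μM compound and L-[3,4,5-3H]leucine (143 Ci/mmol, 1 μCi/mL) were added together to L1210 cells ((1-1.5) × 10^5 cells/mL) for a 1 h pulse, started at 0 h or 6 h after compound. Duplicate samples were chilled in ice-cold Puck's Saline G, washed, and precipitated with BSA plus 8% perchloric acid on ice for 30 min. The pellet was hydrolysed in 1 N NaOH at 37 °C and counted; results are % of control.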

L1210 [6] = assay: Effect on protein synthesis in L1210 measured by inhibition of incorporation of [3H]leucine into acid insoluble material after 6 hours expressed as percent of control; type: functional, Mus musculus; design: scale not given: the % may be the effect or the level left; in short: as §4
L1210 [7] = assay: Effect on DNA synthesis in L1210 measured by inhibition of incorporation of [3H]dThd into acid insoluble material after 6 hours expressed as percent of control; type: functional, Mus musculus; design: scale not given: the % may be the effect or the level left; in short: as §3
L1210 [8] = assay: Effect on RNA synthesis in L1210 measured by inhibition of incorporation of [3H]uridine into acid insoluble material after 6 hours expressed as percent of control; type: functional, Mus musculus; design: scale not given: the % may be the effect or the level left; in short: as §3
L1210 [9] = assay: Growth rate in leukemia L1210 cells at 100 uM; type: functional, Mus musculus; in short: as §1
L1210 [10] = assay: Growth rate measured as ratio of population doubling time of control cells to that of treated L1210 cells at 10 uM
L1210 [11] = assay: In vitro inhibitory concentration of compound against leukemia L1210 cells; No significant inhibition; type: functional, cell-based, Mus musculus; in short: as §2

Row | SMILES | GR (L1210 [1]) [%] | IC50 (L1210 [2]) [µM] | further results
1 | COC(=O)Nc1nc(CCl)c[se]1 | 103 |  | 
2 | COC(=O)Nc1nc(CCCl)cs1 | 92 |  | 
3 | COC(=O)Nc1nc(CN=C=S)cs1 | 0 | 3.2 | Effect (L1210 [3]): 74%; Effect (L1210 [4]): 88%; Effect (L1210 [5]): 58%; Effect (L1210 [6]): 48%; Effect (L1210 [7]): 56%; Effect (L1210 [8]): 67%
4 | CCOC(=O)Cc1csc(NC(=O)OC)n1 | 104 |  | 
5 | COC(=O)Nc1nc(CCN=C=S)cs1 | 0 | 26 | 
6 | COC(=O)Nc1nc(CCO)cs1 |  |  | GR control (L1210 [9]): 102%
7 | COC(=O)Nc1nc(CN=C=[Se])cs1 | 0 | 7.6 | 
8 | COC(=O)Nc1nc(CN=C=S)c[se]1 | 31 | 22 | 
9 | COC(=O)Nc1nc(CCI)cs1 |  |  | GR (L1210 [10]): 92%
10 | COC(=O)Nc1nc(CCl)cs1 | 96 |  | IC50 (L1210 [11]): Not Active
